This note sets out measurements from ChEMBL document CHEMBL5214894, “Biosynthetic Interrogation of Soil Metagenomes Reveals Metamarin, an Uncommon Cyclomarin Congener with Activity against Mycobacterium tuberculosis” (J Nat Prod, 2021).

In brackets after ≈: the same amount, converted by molar mass. Activity calls are given as the source filed them. No cut-off for these calls is given here.

The subject of experiment [1] is Micrococcus luteus. The experiment in a line: Antibacterial activity against Micrococcus luteus NRRL B-1018 assessed as inhibition of bacterial growth incubated for 16 hrs by broth micro dilution analysis. The experiment is classed as functional. The gist of the method: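 Broth microdilution in LB, triplicate. Overnight culture diluted 5000-fold; 100 μL added to 100 μL LB holding 2-fold serial dilutions, final 128 to 0.5 μg/mL. Rifampicin control. Static incubation at 37 °C for 16 h. MIC taken as the lowest concentration with no visible growth.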

The subject of experiment [2] is Mycolicibacterium smegmatis. The experiment in a line: Antibacterial activity against Mycobacterium smegmatis mc2 155 assessed as bacterial growth inhibition incubated for 48 hrs Alamar blue staining based assay. The experiment is classed as functional. In outline:
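Culture grown 48 h at 37 °C, shaken in 7H9 with 0.2% glucose, 0.2% glycerol and 0.05% tyloxapol, then diluted to OD600 0.005. Added 1:1 to 2-fold serial dilutions, final 128 to 0.5 μg/mL. Rifampicin control. Static 48 h at 37 °C, then Alamar Blue for 24 h more. Wells staying blue by eye counted as inhibitory.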
(Resazurin is reduced to fluorescent resorufin, in cell work by metabolically active cells.)

In experiment [3] the test system is Mycobacterium tuberculosis. The experiment in a line: Antimycobacterial activity against Mycobacterium tuberculosis H37Rv assessed as bacterial growth inhibition incubated for 6 days by Alamar blue staining based assay. The experiment is classed as functional. Conditions: 144 h, time 6 day. In outline: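 Strains passaged at 37 °C in 7H9 with OADC, 0.2% glycerol and 0.02% tyloxapol to OD600 0.5–0.7, then diluted to OD600 0.005. Final test range 5 to 0.009 μg/mL. Rifampicin control. Incubated 6 days at 37 °C with 5% CO2. Tween 80 and Alamar Blue then added for 24 h. Absorbance read at 570 nm, normalized to 600 nm.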

For experiment [4], the target named is ATP-dependent Clp protease ATP-binding subunit ClpC1 (Mycobacterium tuberculosis) (UniProt P9WPC9). The experiment in a line: Induction of Mycobacterium tuberculosis H37Rv CIpc1 ATPase activity expressed in Escherichia coli BL21 (DE3) cells at 10 uM incubated for 1 hr by Biomol Green Reagent based assay. The gist of the method: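 His-tagged ClpC1, cloned from H37Rv DNA into pET28c and purified by Ni-NTA. Assay in 100 mM Tris, 200 mM KCl, 8 mM MgCl2, pH 7.5, with 1 μM ClpC1 and 100 μM ATP. Compound in DMSO at 0.1, 1.0 and 10 μM final. Incubated 1 h at 37 °C. Released phosphate detected with BIOMOL Green at OD620. Three independent experiments.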
Chain of ATP-dependent Clp protease ATP-binding subunit ClpC1 (Mycobacterium tuberculosis) (P9WPC9 whole entry): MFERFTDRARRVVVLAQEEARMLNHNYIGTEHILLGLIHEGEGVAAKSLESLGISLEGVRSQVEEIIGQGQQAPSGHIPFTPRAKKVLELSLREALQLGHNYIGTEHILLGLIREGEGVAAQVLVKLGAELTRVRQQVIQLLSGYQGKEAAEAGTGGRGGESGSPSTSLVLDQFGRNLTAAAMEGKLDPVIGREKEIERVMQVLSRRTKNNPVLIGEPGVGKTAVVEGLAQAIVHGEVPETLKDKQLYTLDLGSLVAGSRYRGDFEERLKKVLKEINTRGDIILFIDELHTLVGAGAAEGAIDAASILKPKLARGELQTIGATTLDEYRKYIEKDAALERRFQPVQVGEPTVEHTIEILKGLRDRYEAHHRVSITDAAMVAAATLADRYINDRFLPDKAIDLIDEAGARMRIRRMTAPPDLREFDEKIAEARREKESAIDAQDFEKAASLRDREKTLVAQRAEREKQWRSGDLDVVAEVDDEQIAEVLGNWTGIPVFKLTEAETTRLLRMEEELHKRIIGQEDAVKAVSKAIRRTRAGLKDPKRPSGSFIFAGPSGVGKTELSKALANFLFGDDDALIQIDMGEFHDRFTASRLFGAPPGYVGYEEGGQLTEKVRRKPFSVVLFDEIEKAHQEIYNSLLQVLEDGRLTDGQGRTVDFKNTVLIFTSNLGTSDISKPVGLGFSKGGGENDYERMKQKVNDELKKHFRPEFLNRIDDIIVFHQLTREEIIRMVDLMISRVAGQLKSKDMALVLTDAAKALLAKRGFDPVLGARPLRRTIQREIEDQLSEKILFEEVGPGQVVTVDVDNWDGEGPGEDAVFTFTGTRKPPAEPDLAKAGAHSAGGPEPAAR

Experiment [5] relates to Mycobacterium tuberculosis. Put plainly: Induction of Mycobacterium tuberculosis CIpc1/P1/P2 proteolytic activity at 0.1 to 10 uM incubated upto 45 mins by FITC-casein fluorescence based assay. The note with it: dose 0.1-10 µM. In outline:
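FITC-casein 0.3 μM degraded by 1 μM ClpC1 with 2 μM ClpP1/P2 and 2 mM ATP. Buffer 100 mM Tris, 200 mM KCl, 8 mM MgCl2, pH 7.5. Compound in DMSO at 0.1, 1.0 and 10 μM. Change in fluorescence tracked relative to initial, which was set to 100. Triplicate.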

As for `C=CC(C)(C)n1cc(C(O)C2NC(=O)[C@H](C(C)C)NC(=O)[C@H](CC(C)C)N(C)C(=O)[C@H](C(C)C)NC(=O)C(C(OC)c3ccccc3)NC(=O)[C@H](C(C)C)NC(=O)C(CC(C)CO)N(C)C2=O)c2ccccc21` (stereo not given in full), the results for the MIC in experiment [1], in experiment [2] and in experiment [3] were 8 µg/mL (≈ 7.88 µM), 16 µg/mL (≈ 15.8 µM) and 0.16 µg/mL (≈ 0.158 µM), respectively. The outcome in experiment [4] and in experiment [5] was Active.
